The source made the active and inactive calls. The rule behind the calls is not given here.
Legend:
Mus musculus [1] = assay: Antitumor activity against mouse EAC allografted in CF1 mouse assessed as ascrit fluid volume at 20 mg/kg, ip qd for 7 days (reference value: 6.63 +/- 1.24 mL); format: functional; settings: route intraperitoneal
Mus musculus [2] = assay: Antitumor activity against mouse EAC allografted in CF1 mouse assessed as tumor growth inhibition at 20 mg/kg, ip qd for 7 days (reference value: 0%); format: functional; settings: 168 h, route intraperitoneal
Mus musculus [3] = assay: Antiinflammatory activity in CF1 mouse assessed as increase in foot weight at 20 mg/kg, ip administered 3 hrs and 30 mins prior to carrageenan-challenge measured after 3 hrs (reference value: 97 +/- 10 mg); format: functional; settings: route intraperitoneal
Mus musculus [4] = assay: Antiinflammatory activity in CF1 mouse assessed as inhibition of carrageenan-induced paw edema at 20 mg/kg, ip administered 3 hrs and 30 mins prior to carrageenan-challenge measured after 3 hrs (reference value: 0%); format: functional; settings: route intraperitoneal
[5] = Acute toxicity in CF1 mouse; format: organism-based; settings: in vivo
Mus musculus [6] = assay: Antitumor activity against mouse P388 cells allografted in DBA/2 mouse assessed as host survival on day 7 at 20 mg/kg, ip qd for 2 weeks; format: functional; settings: route intraperitoneal
Outline: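 P388 leukemia in male DBA/2 mice (20 g): 10⁶ cells implanted on day 0. Compounds were given ip at 20 (mg/kg)/day for 2 weeks. Survival was expressed as T/C by the NIH protocol; T/C > 120 counted as significant. 5-Fluorouracil was the internal standard.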

Mus musculus [7] = assay: Antitumor activity against mouse P388 cells allografted in DBA/2 mouse assessed as tumor growth inhibition at 20 mg/kg, ip qd for 2 weeks (reference value: 100%); format: functional; settings: route intraperitoneal
Outline: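 DBA/2 male mice (20 g) implanted with 10^6 P-388 cells on day 0, then dosed ip at 20 mg/kg/day for 2 weeks. T/C computed by the NIH protocol; T/C ≥120 counted as significant. 5-Fluorouracil served as internal standard.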

Mus musculus [8] = organism: Mus musculus; assay: Toxicity in CF1 mouse; format: organism-based; settings: in vivo
Mus musculus [9] = assay: Antitumor activity against mouse EAC allografted in CF1 mouse assessed as host survival on day 7 at 20 mg/kg, ip qd for 7 days; format: functional, organism-based; set-up: dose 20 mg/kg
Mus musculus [10] = assay: Immunosuppressive activity in mouse splenic lymphocytes isolated from 25 mg/kg, ip on days 2,3 and 4 treated CF1 mouse assessed as reduction in sheep red blood cell antigen-induced plaque-forming response (reference value: 100%); set-up: scale not given: the % may be the effect or the level left; settings: route intraperitoneal
Mus musculus [11] = assay: Immunosuppressive activity in mouse splenic lymphocytes isolated from 0.1 mg, ip on days 2,3 and 4 treated CF1 mouse assessed as reduction in sheep red blood cell antigen-induced plaque-forming response (reference value: 100%); set-up: scale not given: the % may be the effect or the level left
Mus musculus [12] = assay: Analgesic activity in CF1 mouse assessed as inhibition of acetic acid-induced writhing reflex measured for 10 mins at 20 mg/kg,ip administration 5 mins prior to test by […]; format: functional, organism-based; set-up: dose 20 mg/kg
Rattus norvegicus [13] = assay: Antipyretic activity in Sprague-Dawley rat assessed as decrease in yeast/mycobacterium butyricum-induced increase temperature at 2.5 mg/kg, ip; format: functional, organism-based; set-up: dose 2.5 mg/kg
Rattus norvegicus [14] = assay: Antipyretic activity in Sprague-Dawley rat assessed as decrease in yeast/mycobacterium butyricum-induced increase temperature at 5 mg/kg, ip; format: functional, organism-based; set-up: dose 5 mg/kg
Mus musculus [15] = assay: Analgesic activity in CF1 mouse assessed as inhibition of acetic acid-induced pain measured for 10 mins at 2.5 mg/kg,ip administration 5 mins prior to test by […]; format: functional, organism-based; set-up: dose 2.5 mg/kg
Mus musculus [16] = assay: Analgesic activity in CF1 mouse assessed as inhibition of acetic acid-induced pain measured for 10 mins at 5 mg/kg,ip administration 5 mins prior to test by […]; format: functional, organism-based; set-up: dose 5 mg/kg

Row | SMILES | Activity (Mus musculus [1]) [mL] | inhibition in vivo at 20 mg/kg (Mus musculus [2]) [%] | Activity (Mus musculus [3]) [mg] | inhibition in vivo at 20 mg/kg (Mus musculus [4]) [%] | LD50 [5] [µmol/kg] | Survival (Mus musculus [6]) [days] | T/C (Mus musculus [7]) | Activity (Mus musculus [8]) | Activity (Mus musculus [9]) | Activity (Mus musculus [10]) [%] | Activity (Mus musculus [11]) [%] | inhibition (Mus musculus [12]) | Activity (Rattus norvegicus [13]) | Activity (Rattus norvegicus [14]) | Activity (Mus musculus [15]) | Activity (Mus musculus [16])
1 | Cc1ccc(S(=O)(=O)N[C@@H](Cc2ccccc2)C(=O)CCl)cc1 [TPCK] | 0.01 | 100 | 31 | 56 | 210 |  |  |  |  |  |  |  |  |  |  | 
2 | CCC(C)C(NC(=O)c1ccccc1)C(=O)OCC#N (stereo unspecified) | 2.97 | 46.6 | 89 | 18 |  | 11.8 | 122 | Non-toxic |  |  |  |  |  |  |  | 
3 | N#CCOC(=O)CNC(=O)OCc1ccccc1 | 2.2 | 29 | 48 | 45 |  |  |  | Non-toxic | Active | 58 |  |  |  |  |  | 
4 | N#CCOC(=O)CCCNC(=O)c1ccccc1 | 2.78 | 43.1 | 68 | 37 |  | 10 | 104 | Non-toxic |  |  |  |  |  |  |  | 
5 | CC(C)C[C@H](NC(=O)c1ccccc1)C(=O)OCC#N | 0.8 | 87.2 | 77 | 29 |  | 11.3 | 117 | Non-toxic |  |  |  |  |  |  |  | 
6 | N#CCOC(=O)C(Cc1ccccc1)NC(=O)OCc1ccccc1 (stereo unspecified) | 0.4 | 86 | 54 | 38 |  |  |  | Non-toxic | Active |  |  |  |  |  |  | 
7 | N#CCOC(=O)CNC(=O)c1ccccc1 | 2.85 | 40.2 | 55 | 50 |  | 10.5 | 109 | Non-toxic | Active |  |  |  |  |  |  | 
8 | C[C@H](NC(=O)c1ccccc1)C(=O)OCC#N | 0.1 | 98.2 | 56 | 49 |  | 9.8 | 101 | Non-toxic | Active |  |  |  |  |  |  | 
9 | N#CCOC(=O)[C@@H]1CCCN1C(=O)c1ccccc1 | 2.93 | 59.3 | 67 | 39 |  | 9 | 93 | Non-toxic |  |  |  |  |  |  |  | 
10 | N#CCOC(=O)[C@H](Cc1ccc(O)cc1)NC(=O)c1ccccc1 | 1.98 | 42.3 | 75 | 41 |  | 11.3 | 113 | Non-toxic |  |  |  |  |  |  |  | 
11 | N#CCOC(=O)[C@H](Cc1ccccc1)NC(=O)[C@H](Cc1ccccc1)NC(=O)OCc1ccccc1 | 2.1 | 43 | 61 | 30 |  |  |  | Non-toxic |  |  |  |  |  |  |  | 
12 | CC(NC(=O)c1ccccc1)C(=O)OCC#N (stereo unspecified) | 2.91 | 43.3 | 87 | 25 |  | 9.7 | 100 | Non-toxic | Active |  |  |  |  |  |  | 
13 | CC(C)C(NC(=O)c1ccccc1)C(=O)OCC#N (stereo unspecified) | 0.07 | 99.9 | 82 | 24 |  | 10.5 | 109 | Non-toxic |  |  |  |  |  |  |  | 
14 | N#CCOC(=O)CCCCCNC(=O)OCc1ccccc1 | 1 | 54 | 63 | 28 |  |  |  | Non-toxic | Active |  |  |  |  |  |  | 
15 | Cc1ccc(S(=O)(=O)N[C@@H](Cc2ccccc2)C(=O)OCC#N)cc1 | 0.4 | 97 | 69 | 21 |  | 9.1 | 94 | Non-toxic |  |  |  |  |  |  |  | 
16 | Sc1ncnc2nc[nH]c12 [MERCAPTOPURINE ANHYDROUS] | 0.7 | 99.6 |  |  |  |  |  |  | Active |  |  |  |  |  |  | 
17 | CC(=O)N[C@@H](Cc1ccccc1)C(=O)OCC#N | 3.9 | 16 | 49 | 44 |  |  |  | Non-toxic | Active |  |  |  |  |  |  | 
18 | N#CCOC(=O)CCNC(=O)c1ccccc1 | 4.96 | 11.6 | 75 | 31 |  |  |  | Non-toxic |  |  |  |  |  |  |  | 
19 | N[C@@H](Cc1ccc(N(CCCl)CCCl)cc1)C(=O)O [MELPHALAN] |  |  |  |  |  |  |  |  |  | 100 | 51 |  |  |  |  | 
20 | N#CCOC(=O)[C@H](Cc1ccccc1)NC(=O)OCc1ccccc1 | 0.2 | 99.9 | 39 | 55 |  | 6.6 | 68 | Non-toxic | Active | 86 |  | Active | inactive | inactive | inactive | inactive
21 | N#CCOC(=O)CCCCCNC(=O)c1ccccc1 | 2.73 | 45.2 | 65 | 40 |  | 10.3 |  | Non-toxic | Active |  |  |  |  |  |  | 
22 | O=c1[nH]cc(F)c(=O)[nH]1 [FLUOROURACIL] |  |  |  |  |  | 18 | 186 |  |  |  |  |  |  |  |  | 
23 | N#CCOC(=O)[C@H](Cc1ccccc1)NC(=O)c1ccccc1 | 1.8 | 47 | 43 | 51 |  |  |  | Non-toxic |  |  |  |  |  |  |  | 
